# Lmaj promast – reduces viability of Leishmania major promastigotes. inhibition, % at 10 µM. resazurin fluorescence viability. hit rate 9% among 200,000;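 note: promastigotes grown with compound for 44 hours at 28 °C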
# Diaphorase act – diaphorase activation or chemical reduction counter-screen. activation factor at 20 µM. hit rate 0.005% among 190,000. Diaphorase/resazurin coupled assay, resorufin fluorescence, 16 min; hits give high values; 1 = vehicle wells, 0 = NADH-free wells;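 active = diaphorase activity raised at least twofold by the compound at 20 µM; inactive = activation factor below 2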
#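 Material: purified diaphorase enzyme from Clostridium kluyveri / Medium: HEPES pH 7.4 buffer with MgCl2 and Tween 20 / Schedule: enzyme reaction of 16 min at room temperature / Measured by: resorufin fluorescence, excitation 544 nm, emission 590 nm / Evaluation: rise in resorufin formation, marking diaphorase activation or chemical reduction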
# G6PDH counter – L. mesenteroides G6PDH inhibition counter-screen. Purified L. mesenteroides G6PDH, diaphorase/resazurin coupled fluorescence, 45 min. inhibition, % at 5 µM. hit rate 0.12% among 200,000. AID 1020
# WT yeast gro inh – growth inhibition of WT yeast, mitochondrial fusion screen; mitochondrial fusion phenotypic screen, WT strain; inhibition, % at 10 µM; hit rate 2.1% among 190,000; in the data active = inhibition above about 58%; tested in S. cerevisiae
# Diaphorase inh – inhibits diaphorase or chemically oxidizes, flagging diaphorase assay artifacts | hit rate 0.69% among 190,000 | diaphorase resazurin-to-resorufin fluorescence, NADH, 16 min; bacterial (C. kluyveri) enzyme, not human | AID 1217 | inhibition, % at 20 µM;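 active = primary screen inhibition at 20 µM above a set limit, cut at about 50% in these data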;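 note: plate controls were DMSO with full reaction for no effect and wells lacking NADH for full effect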
#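 Assay system – diaphorase enzyme from Clostridium kluyveri · Amount – diaphorase 0.14 U/mL (working solution) · Times – reaction incubation of 16 min at room temperature · Controls – No-NADH positive control and DMSO neutral control · Signal – resorufin fluorescence 544/590 nm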
# * hit, by the source's call; . = no result given. Compounds with a hit are over-represented: about 11% of the library has one in this group of screens. Cut-off read from the data, not from the text of the source, unless noted: active = inhibition above about 50%; inactive = the rest.
SMILES,Lmaj promast,Diaphorase act,G6PDH counter,WT yeast gro inh,Diaphorase inh
CCOc1ccccc1NC(=O)CC(O)(C(F)(F)F)C(F)(F)F,0,1.1,5,17,-7
CS(=O)(=O)N(CC(=O)N/N=C/c1cccs1)c1cccc(Cl)c1Cl,10,0.9,1,-9,9
Cc1ccc(OCc2n[nH]c(=S)n2Cc2ccccc2)cc1,-6,0.9,13,9,12
COc1ccc(C(=O)c2ccc(Cl)cc2)cc1,-5,0.9,4,-1,13
COc1cc(/C=C/C(=O)O)cc(S(=O)(=O)N(CC(C)C)CC(C)C)c1OC,-8,1.1,4,9,-12
Cn1cccc1/C=N/NC(=O)c1ccn[nH]1,-4,0.9,-10,3,9
O=C1c2cccc3cccc(c23)C(=O)N1CCN1CCN(C(=S)Nc2ccccc2)CC1,95*,0.8,-26,15,17
CCOC(=O)N1CCN(CC(O)COCc2cc(OC)c(OC)c(OC)c2)CC1 (configuration not stated),7,0.8,0,-12,17
CC(C)(C)n1nc2c(c1NC(=O)COc1ccc3ccccc3c1)CS(=O)(=O)C2,-1,0.8,20,.,17
CCOC(=O)N1CCC(NC(=O)c2cc(-c3ccc(F)cc3)[nH]c2C)CC1,2,0.9,3,67*,7
COc1ccccc1CC(=O)Nc1ccc2nc(C)sc2c1,61*,1,-15,9,3
CC(=O)Nc1ccc(NC(=O)CCC(=O)OCC(=O)c2cccc([N+](=O)[O-])c2)cc1,-8,1.2,12,-8,-20
Cc1ccc(CNC(=O)C(C)OC(=O)c2cccs2)cc1 (configuration not stated),-5,0.9,6,-29,7
C/C(=N\NC(=O)C1CCCN(S(=O)(=O)c2ccccc2)C1)c1ccccn1 (configuration not stated),99*,0.9,2,9,7
C[n+]1ccccc1COc1ccc(C(C)(C)C)cc1,-2,0.9,3,-1,6
Cc1cc(C)cc(NC(=O)c2oc3ccccc3c2COc2ccccc2)c1,89*,0.9,1,7,13
Cc1ccc(NC(=O)COC(=O)C2CC2)c(Br)c1,-6,0.9,0,12,5
NNC(=O)/C(=N/Nc1ccccc1)S(=O)(=O)c1ccc(Cl)cc1,-2,0.9,3,69*,9
Cc1ccc(-c2cc(-c3ccccc3Cl)c(C#N)c(N)n2)o1,34,0.6,-9,2,39
CCCCc1ccc(NC(=S)NCc2ccc(OC)cc2)cc1,16,0.9,9,72*,9
CCOC(=O)C1=C(NC(=S)NC(=O)c2ccccc2)c2ccccc2CC1(C)CC (configuration not stated),17,0.8,7,70*,23
CCOc1ccc2nc(NC(=O)C(NS(=O)(=O)c3cccc4nsnc34)C(C)C)sc2c1 (configuration not stated),52*,0.8,12,3,20
CC(C)OC(=O)NCCOC(=O)Nc1ccc(Cl)cc1,-8,0.8,6,7,24
O=C(CCN1CCN(C/C=C/c2ccccc2)CC1)Nc1ccc(Cl)cc1,76*,0.9,2,46,12
CCC(=O)N/N=C/c1ccc(OS(=O)(=O)c2ccccc2)cc1,57*,1,-9,-3,0
SMILES,Lmaj promast,Diaphorase act,G6PDH counter,WT yeast gro inh,Diaphorase inh
C[N+](C)(CC#Cc1ccccc1)CC(=O)c1ccc(Cl)cc1,-2,1,2,4,1
COc1ccc(NS(=O)(=O)c2cc(-c3nnnn3C)ccc2OC)cc1,-6,1,2,11,4
N#C/C(=C/c1ccc(-c2ccc(Br)cc2)o1)C(=O)NC1CCCCC1,81*,0.9,-12,7,9
Cc1ccc(Cl)cc1N1CCN(S(=O)(=O)N2CCCCC2)CC1,11,0.9,3,73*,15
CC(C)CN=c1cc(-c2ccccc2)oc2ccc(Cl)cc12,38,0.9,1,13,11
CCC1Oc2ccc(C)cc2N(CC(=O)N(Cc2ccncc2)Cc2ccco2)C1=O (configuration not stated),80*,0.9,1,2,10
Cc1ccc(OCCn2c(CCCO)nc3ccccc32)cc1,54*,1,18,-25,3
O=C(CCNS(=O)(=O)c1ccc(Cl)cc1)NCc1cccs1,-5,0.9,17,10,6
CC(=O)c1ccc(N2CCN(C(=O)c3cc(-c4cccnc4)nc4ccc(Br)cc34)CC2)cc1,6,0.5,8,-6,52*
Cc1ccc(-c2nn(-c3ccccc3)cc2C=O)o1,52*,1,5,11,4
CCOC(=O)c1c(NC(=O)CN2C(=O)NC(C)(c3ccccc3)C2=O)sc(C)c1C (configuration not stated),70*,0.8,21,24,17
O=C(Nc1ccc(Cl)c(C(F)(F)F)c1)NC1CC2CCCC(C1)N2Cc1ccccc1 (configuration not stated),100*,1,4,54,1
c1cc(CNC23CC4CC(CC(C4)C2)C3)ccn1,84*,1,21,-9,3
CCN(CC)S(=O)(=O)c1ccc(NC(=O)Nc2cccc(C(F)(F)F)c2)cc1,2,0.7,2,-19,27
Cc1ccc(C2CN=NC23CCc2ccccc2C3=O)cc1 (configuration not stated),-4,1,5,16,2
COc1ccc(C2NCCc3c2[nH]c2ccccc32)cc1COc1ccc(F)cc1 (configuration not stated),100*,1.3,-2,87,-33
COc1ccc2cnn(CCOc3ccccc3)c(=O)c2c1OC,87*,0.9,0,4,11
CCCc1nc2ccccc2n1CCOc1ccccc1,10,1,5,.,4
O=C(CCCN1C(=O)/C(=C/c2ccccc2)SC1=S)Nc1cccc(O)c1,65*,0.8,-7,30,24
Cn1c(SCCS(=O)(=O)c2ccc(Cl)cc2)nnc1-c1ccccc1,100*,0.8,10,16,17
CNC(=O)c1cc2cc(OC)ccc2n1CCN(C)C,-1,1.1,8,-10,-8
Oc1c(CN2CCOCC2)cc(-c2ccccc2)cc1CN1CCOCC1,4,0.9,5,-4,8
Cc1ccc(Oc2ccc(NC(=O)CSc3n[nH]c(N)n3)cc2)cc1,59*,0.9,3,-3,6
OC(CCCN1CCCCC1)(c1ccccc1)c1ccccc1,9,0.9,15,0,14
O=C(Nc1cccc(S(=O)(=O)N2CCCCC2)c1)c1c2c(nc3ccccc13)CCN(Cc1ccccc1)C2,90*,0.7,9,8,26
COc1ccc(-c2c(S(=O)(=O)c3ccccc3)cnn2-c2ccccc2)cc1,59*,0.9,3,6,9
CCn1c2ccccc2c(=O)c2ccccc21,21,0.9,4,14,9

# Bioassay records from PubChem.
